In ChEMBL document CHEMBL1139890, “Cucurbitane glycosides from the fruits of Siraitia gros venorii and their inhibitory effects on Epstein-Barr virus activation” (2007) one finds Activity and Ratio data, which are given here for nine compounds.

SMILES strings stand for the structures.

Experiment [1] deals with Human gammaherpesvirus 4. In words: Inhibitory effect on TPA-induced Epstein-Barr virus early antigen activation in Raji cells at 500 mol ratio/32 pmol TPA relative to TPA. It counts as functional. The arrangement: scale not given: the % may be the effect or the level left. In short, it runs like this: (§1)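 Raji cells induced with TPA at 32 pmol (20 ng), taken as 100%. Compounds given as molar ratio to TPA. EBV-EA induction is scored against this TPA-only positive control. Raji cell viability is reported as a percentage. IC50 is the molar ratio to TPA giving 50% inhibition of the positive control.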

In experiment [2] the test system is Human gammaherpesvirus 4. As to the kind of experiment: Inhibitory effect on TPA-induced Epstein-Barr virus early antigen activation in Raji cells at 1000 mol ratio/32 pmol TPA relative to TPA. The arrangement: scale not given: the % may be the effect or the level left. It counts as functional. The gist of the method:
as §1

In experiment [3] the test system is Human gammaherpesvirus 4. As to the kind of experiment: Inhibitory effect on TPA-induced Epstein-Barr virus early antigen activation in Raji cells at 10 mol ratio/32 pmol TPA relative to TPA. It counts as functional. The arrangement: scale not given: the % may be the effect or the level left. In short, it runs like this: as §1
In experiment [4] the test system is Human gammaherpesvirus 4. As to the kind of experiment: Inhibitory effect on TPA-induced Epstein-Barr virus early antigen activation in Raji cells at 100 mol ratio/32 pmol TPA relative to TPA. The format is functional. Details: scale not given: the % may be the effect or the level left. The gist of the method: as §1
Another experiment has as its system Raji. As to the kind of experiment: Cell viability of Raji cells at 1000 mol ratio/32 pmol TPA. It counts as functional, Homo sapiens. In short, it runs like this: as §1
Experiment [5] is described as follows: Inhibitory ratio on NOR1-induced NO activation in human Chang liver cells assessed as nitric oxide scavenging activity relative to NOR1. It counts as functional. In short, it runs like this: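 Chang liver cells (normal human hepatic cells) were used with NOR 1, an NO donor, as the NO source. Compounds were tested at 350 nmol. Scavenging of NO generated by NOR 1 is given as an inhibitory ratio. The ratio for NOR 1 alone (positive control, 350 nm) is set at 1.0.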

Take `C[C@H](CC[C@@H](O[C@@H]1O[C@H](CO[C@@H]2O[C@H](CO)[C@@H](O)[C@H](O)[C@H]2O)[C@@H](O)[C@H](O)[C@H]1O)C(C)(C)O)[C@H]1CC[C@@]2(C)[C@@H]3CC=C4[C@@H](CC[C@H](O[C@@H]5O[C@H](CO)[C@@H](O)[C@H](O)[C@H]5O)C4(C)C)[C@]3(C)CC[C@]12C`: the Activity with Human gammaherpesvirus 4 [1] is reported as 25.7%; in the experiment on Human gammaherpesvirus 4 [2], 10.6%; in the experiment with Human gammaherpesvirus 4 [3], 100%; with Human gammaherpesvirus 4 [4] it was 81.9%; with Raji, 70%. Further, the Ratio in experiment [5] is given as 1.5.
As to `C[C@H](CC[C@@H](O[C@@H]1O[C@H](CO)[C@@H](O)[C@H](O)[C@H]1O)C(C)(C)O)[C@H]1CC[C@@]2(C)[C@@H]3C(=O)C=C4[C@@H](CC[C@H](O[C@@H]5O[C@H](CO)[C@@H](O)[C@H](O)[C@H]5O)C4(C)C)[C@]3(C)[C@H](O)C[C@]12C`, the Activity with Human gammaherpesvirus 4 [1] was 24.4%; in the experiment on Human gammaherpesvirus 4 [2], 7.7%; in the experiment with Human gammaherpesvirus 4 [3] it was 100%; in the experiment with Human gammaherpesvirus 4 [4], 80.8%; in the experiment with Raji it was 70%. Further, the Ratio in experiment [5] was 1.5.
`CC1(C)N([O])C(c2ccc(C(=O)O)cc2)=[N+]([O-])C1(C)C`: the Ratio in experiment [5] worked out at 8.
On to `C[C@H](CC[C@@H](O[C@@H]1O[C@H](CO[C@@H]2O[C@H](CO)[C@@H](O)[C@H](O)[C@H]2O)[C@@H](O)[C@H](O)[C@H]1O)C(C)(C)O)[C@H]1CC[C@@]2(C)[C@@H]3CC=C4[C@@H](CC[C@H](O)C4(C)C)[C@]3(C)C(=O)C[C@]12C`, for which the Activity in the experiment on Human gammaherpesvirus 4 [1] came to 25%; in the experiment on Human gammaherpesvirus 4 [2] it was 8.5%; in the experiment on Human gammaherpesvirus 4 [3], 100%; in the experiment with Human gammaherpesvirus 4 [4] it was 80.6%; with Raji, 70%. Further, the Ratio in experiment [5] worked out at 1.4.
In the case of `C[C@H](CC[C@@H](O[C@@H]1O[C@H](CO[C@@H]2O[C@H](CO)[C@@H](O)[C@H](O)[C@H]2O)[C@@H](O)[C@H](O)[C@H]1O)C(C)(C)O)[C@H]1CC[C@@]2(C)[C@@H]3CC=C4[C@@H](CC[C@H](O[C@@H]5O[C@H](CO[C@@H]6O[C@H](CO)[C@@H](O)[C@H](O)[C@H]6O)[C@@H](O)[C@H](O)[C@H]5O)C4(C)C)[C@]3(C)C(=O)C[C@]12C` [11-OXOMOGROSIDE IV A], the Activity in the experiment on Human gammaherpesvirus 4 [1] is on record as 27.3%; in the experiment with Human gammaherpesvirus 4 [2], 10.3%; in the experiment with Human gammaherpesvirus 4 [3], 100%; in the experiment with Human gammaherpesvirus 4 [4], 82.5%; in the experiment with Raji it was 70%. Moreover, in experiment [5], the Ratio was determined as 1.4.
Regarding `CC1=C(/C=C/C(C)=C/C=C/C(C)=C/C=C/C=C(C)/C=C/C=C(C)/C=C/C2=C(C)CCCC2(C)C)C(C)(C)CCC1` [BETA CAROTENE], the Activity in the experiment on Human gammaherpesvirus 4 [2] worked out at 8.6%; in the experiment with Human gammaherpesvirus 4 [3], 100%; in the experiment on Raji, 70%.
`CC1(C)[C@@H](O[C@H]2O[C@H](C(=O)O)[C@@H](O)[C@H](O)[C@H]2O[C@@H]2O[C@H](C(=O)O)[C@@H](O)[C@H](O)[C@H]2O)CC[C@]2(C)[C@H]3C(=O)C=C4[C@@H]5C[C@@](C)(C(=O)O)CC[C@]5(C)CC[C@@]4(C)[C@]3(C)CC[C@@H]12` [GLYCYRRHIZIN]: in experiment [5], the Ratio was 2.2.
Turning to `C[C@H](CC[C@@H](O)C(C)(C)O[C@@H]1O[C@H](CO)[C@@H](O)[C@H](O)[C@H]1O)[C@H]1CC[C@@]2(C)[C@@H]3CC=C4[C@@H](CC[C@H](O[C@@H]5O[C@H](CO)[C@@H](O)[C@H](O)[C@H]5O)C4(C)C)[C@]3(C)[C@H](O)C[C@]12C` [MOGROSIDE II B], the Activity was determined as 26% with Human gammaherpesvirus 4 [1]; 7.2% in the experiment on Human gammaherpesvirus 4 [2]; 100% in the experiment on Human gammaherpesvirus 4 [3]; 76% with Human gammaherpesvirus 4 [4]; 70% in the experiment with Raji. Moreover, the Ratio in experiment [5] was 1.5.
For `C[C@H](CC[C@@H](O[C@@H]1O[C@H](CO)[C@@H](O)[C@H](O)[C@H]1O)C(C)(C)O)[C@H]1CC[C@@]2(C)[C@@H]3CC=C4[C@@H](CC[C@H](O[C@@H]5O[C@H](CO[C@@H]6O[C@H](CO)[C@@H](O)[C@H](O)[C@H]6O)[C@@H](O)[C@H](O)[C@H]5O)C4(C)C)[C@]3(C)[C@H](O)C[C@]12C` [MOGROSIDE III A2], the Activity with Human gammaherpesvirus 4 [1] is on record as 24%; with Human gammaherpesvirus 4 [2], 5.1%; in the experiment with Human gammaherpesvirus 4 [3] it was 100%; with Human gammaherpesvirus 4 [4] it was 75.3%; in the experiment on Raji it was 70%. Also, the Ratio in experiment [5] came to 1.5.
